According to ChEMBL document CHEMBL3232959, “Design, synthesis and biological evaluation of small-azo-dyes as potent Vesicular Glutamate Transporters inhibitors” (Eur J Med Chem, 2014):
pIC50: −log10 of the molar value. Activity calls are given as the source filed them. The rule behind the calls is not given here.

Legend:
Rattus norvegicus [1] = organism: Rattus norvegicus; experiment: Inhibition of rat brain VGLUT assessed as inhibition of [3H]glutamate uptake into vesicles at 20 uM after 10 mins by scintillation spectrophotometry
Procedure, shortened: (§1)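 Crude rat synaptic vesicles were incubated at 37 °C in 10 mM HEPES-KOH pH 7.4 with 4 mM MgSO4, 4 mM KCl, 1 mM L-aspartate and test compound in DMSO. Uptake was started with ATP/Glu containing [3H]Glu and run for 10 min. It was stopped with ice-cold buffer, GF/C filtered, washed 4 times and counted by scintillation. Blanks without ATP or with CCCP/Trypan Blue were subtracted to give ATP-dependent uptake. At least triplicate.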

[2] = target: Synaptic vesicular amine transporter VMAT2 (Rattus norvegicus) (UniProt Q01827); experiment: Inhibition of rat vesicular monoamine transporter 2 assessed as inhibition of dopamine uptake at 200 uM
Rattus norvegicus [3] = organism: Rattus norvegicus; experiment: Inhibition of rat brain VGLUT assessed as inhibition of [3H]glutamate uptake into vesicles at 250 uM after 10 mins by scintillation spectrophotometry
[4] = Inhibition of rat brain VGLUT assessed as inhibition of [3H]glutamate uptake into vesicles after 10 mins by scintillation spectrophotometry; procedure, shortened: as §1
[5] = Competitive inhibition of rat brain VGLUT assessed as inhibition of [3H]glutamate uptake into vesicles after 10 mins by scintillation spectrophotometry
Procedure, shortened: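 Crude rat synaptic vesicles (50 µg aliquots) incubated in 10 mM HEPES-KOH pH 7.4, sucrose, 4 mM MgSO4, 4 mM KCl, L-aspartate. Uptake started with ATP plus Glu and [3H]Glu, 10 min at 37 °C. Compounds added from DMSO, final 0.20 nM upward. Ice-cold buffer stop, GF/C filtration, four washes, scintillation counting. Uptake without ATP or with CCCP/Trypan Blue subtracted; at least triplicate.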

Homo sapiens [6] = organism: Homo sapiens; experiment: Antagonist activity at mGluR (unknown origin) at 200 uM by cell-based assay
Homo sapiens [7] = organism: Homo sapiens; experiment: Agonist activity at mGluR (unknown origin) at 200 uM by cell-based assay

Row | SMILES | inhibition (Rattus norvegicus [1]) | inhibition [2] | pIC50 [4] | also measured
1 | Cc1cc(-c2ccc(N/N=C3\C(=O)c4c(N)cc(S(=O)(=O)O)cc4C=C3S(=O)(=O)O)c(C)c2)ccc1N | 52% | inactive | – | –
2 | O=C(O)c1cc(C(=O)O)c2ccccc2n1 | – | – | – | inhibition (Rattus norvegicus [3]): inactive
3 | Cc1cc(-c2ccc(/N=N/c3c(S(=O)(=O)O)cc4cc(S(=O)(=O)O)cc(N)c4c3O)c(C)c2)ccc1/N=N/c1c(S(=O)(=O)O)cc2cc(S(=O)(=O)O)cc(N)c2c1O [TRYPAN BLUE] | – | – | 7.30 | pIC50 [5]: 7.00
4 | Cc1cc(C(=O)O)cc(C)c1N/N=C1\C(=O)c2c(N)cc(S(=O)(=O)O)cc2C=C1S(=O)(=O)O | 5% | inactive | – | –
5 | Cc1cc(I)ccc1N/N=C1\C(=O)c2c(N)cc(S(=O)(=O)O)cc2C=C1S(=O)(=O)O | 83% | inactive | 5.68 | Activity (Homo sapiens [6]): inactive; Activity (Homo sapiens [7]): inactive
6 | Nc1cc(S(=O)(=O)O)cc2c1C(=O)/C(=N\Nc1ccc(C(=O)O)cc1C(F)(F)F)C(S(=O)(=O)O)=C2 | 76% | inactive | 5.17 | –
7 | O=C1/C(=N\Nc2ccc(I)cc2Cl)C(S(=O)(=O)O)=Cc2cc(S(=O)(=O)O)ccc21 | inactive | – | – | –
8 | Nc1cc(S(=O)(=O)O)cc2c1C(=O)/C(=N\Nc1ccc(C(=O)O)cc1F)C(S(=O)(=O)O)=C2 | 18% | inactive | – | –
9 | COc1cc(-c2ccc(/N=N/c3ccc4c(S(=O)(=O)O)cc(S(=O)(=O)O)c(N)c4c3O)c(OC)c2)ccc1/N=N/c1ccc2c(S(=O)(=O)O)cc(S(=O)(=O)O)c(N)c2c1O [CHICAGO SKY BLUE] | – | – | 5.52 | –
10 | Nc1cc(S(=O)(=O)O)cc2c1C(=O)/C(=N\Nc1c(O)c(F)c(Br)c(F)c1F)C(S(=O)(=O)O)=C2 | 39% | inactive | – | –
11 | Nc1cc(S(=O)(=O)O)cc2c1C(=O)/C(=N\Nc1c(F)c(F)c(-c3c(F)c(F)c(N)c(F)c3F)c(F)c1F)C(S(=O)(=O)O)=C2 | 96% | inactive | 5.48 | –
12 | COc1cc(C(=O)O)ccc1N/N=C1\C(=O)c2c(N)cc(S(=O)(=O)O)cc2C=C1S(=O)(=O)O | 25% | inactive | – | –
13 | O=C(O)c1cc(C(=O)O)c2cc(/C=C/c3ccccc3)ccc2n1 | – | – | 4.40 | –
14 | Nc1cc(S(=O)(=O)O)cc2c1C(=O)/C(=N\Nc1ccc(C(=O)O)cc1Cl)C(S(=O)(=O)O)=C2 | 55% | inactive | – | –
15 | Nc1cc(S(=O)(=O)O)cc2c1C(=O)/C(=N\Nc1ccc(I)cc1F)C(S(=O)(=O)O)=C2 | 46% | inactive | – | –
16 | Nc1ccc(-c2ccc(N/N=C3\C(=O)c4c(N)cc(S(=O)(=O)O)cc4C=C3S(=O)(=O)O)c(F)c2)cc1F | 74% | inactive | 5.32 | –
17 | O=C1C(S(=O)(=O)O)=Cc2cc(S(=O)(=O)O)ccc2/C1=N/Nc1ccc(I)cc1Cl | inactive | – | – | –

Row | SMILES | inhibition (Rattus norvegicus [1]) | inhibition [2] | pIC50 [4] | also measured
18 | Nc1cc(S(=O)(=O)O)cc2cc(S(=O)(=O)O)cc(O)c12 | inactive | – | – | –
19 | Nc1cc(S(=O)(=O)O)cc2c1C(=O)/C(=N\Nc1ccc(I)cc1C(F)(F)F)C(S(=O)(=O)O)=C2 | 83% | inactive | 5.24 | –
20 | Cc1cc(Br)cc(C)c1N/N=C1\C(=O)c2c(N)cc(S(=O)(=O)O)cc2C=C1S(=O)(=O)O | 77% | inactive | 5.68 | –
21 | Nc1cc(S(=O)(=O)O)cc2c1C(=O)/C(=N\Nc1c(O)c(F)c(C(=O)O)c(F)c1F)C(S(=O)(=O)O)=C2 | 18% | inactive | – | –
22 | Nc1cc(S(=O)(=O)O)cc2c1C(=O)/C(=N\Nc1ccc(I)cc1Cl)C(S(=O)(=O)O)=C2 | 45% | inactive | – | –
23 | Nc1ccc(-c2ccc(N/N=C3\C(=O)c4c(N)cc(S(=O)(=O)O)cc4C=C3S(=O)(=O)O)cc2)cc1 | 25% | inactive | – | –
24 | O=C(O)c1cc(C(=O)O)c2cccc(O)c2n1 | – | – | 3.54 | –
25 | Cc1cc(-c2ccc(/N=N/c3ccc4c(S(=O)(=O)O)cc(S(=O)(=O)O)c(N)c4c3O)c(C)c2)ccc1/N=N/c1ccc2c(S(=O)(=O)O)cc(S(=O)(=O)O)c(N)c2c1O [EVANS BLUE] | – | – | 7.06 | –
26 | Nc1cc(S(=O)(=O)O)cc2c1C(=O)/C(=N\Nc1ccc(Br)cc1)C(S(=O)(=O)O)=C2 | 33% | inactive | – | –
27 | Nc1ccc(-c2ccc(N/N=C3\C(=O)c4c(N)cc(S(=O)(=O)O)cc4C=C3S(=O)(=O)O)c(Cl)c2)cc1Cl | 88% | inactive | 5.80 | Activity (Homo sapiens [6]): inactive; Activity (Homo sapiens [7]): inactive
28 | Nc1cc(S(=O)(=O)O)cc2c1C(=O)/C(=N\Nc1ccc(C(=O)O)cc1)C(S(=O)(=O)O)=C2 | 15% | inactive | – | –
29 | N=c1ccc2c(=O)/c(=N\Nc3ccc(I)cc3Cl)c(S(=O)(=O)O)cc=2/c1=N/Nc1ccc(I)cc1Cl | inactive | – | – | –
30 | Cc1cc(C(=O)O)ccc1N/N=C1\C(=O)c2c(N)cc(S(=O)(=O)O)cc2C=C1S(=O)(=O)O | 15% | inactive | – | –
31 | COc1cc(Br)ccc1N/N=C1\C(=O)c2c(N)cc(S(=O)(=O)O)cc2C=C1S(=O)(=O)O | 42% | inactive | < 4.70 | –
32 | O=C(O)c1cc(C(=O)O)c2cc(/N=N/c3ccc(-c4ccccc4)cc3)ccc2n1 | – | – | 3.54 | –
33 | Nc1ccc(-c2ccc(N/N=C3\C(=O)c4c(N)cc(S(=O)(=O)O)cc4C=C3S(=O)(=O)O)c(C(F)(F)F)c2)cc1C(F)(F)F | 98% | inactive | 5.74 | –
